# The list is not random: actives were taken first. Their share in the collection is about 3.1%.
# MEKK2mut PB1 HTS: MEK5 binding signal on mutant MEKK2 PB1, primary screen, biochemical, multiplex bead flow cytometry, Alexa488-MEK5 | percent response, % at 10 µM | Alexa488-MEK5 binding to MEKK2 mutant | actives 0.35% (n = 290,000); in the data active means percent response above about 24%, passing the limit was not always enough
# MEKK3 PB1 HTS: modulators of MEKK3-MEK5 PB1 binding, primary screen, biochemical, wildtype MEKK3, multiplex bead flow cytometry, Alexa488-MEK5; Mitogen-activated protein kinase kinase kinase 3 (Homo sapiens), Q99759; bead-based flow cytometry, Alexa488-MEK5 binding to MEKK3; actives lie on both sides; 0 = blocked by unlabeled MEK5, 100 = vehicle; binding response (% of control), % at 10 µM; actives 1.4% (n = 290,000);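 active means binding response more than 3 SD above or below the average of its plate-row segment, actives on both sides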;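 further: Alexa488 bead fluorescence after subtracting the streptavidin-only scavenger bead signal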
# PREPL inh: PREPL enzyme inhibitors, primary screen, biochemical, fluorescence polarization; Prolyl endopeptidase-like (Homo sapiens), Q4J6C6; recombinant PREPL, fluorescence polarization activity-based probe; inhibition, % at 5.96 µM; actives 0.68% (n = 320,000); in the data active means inhibition above about 43%;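 further: 0% = enzyme with DMSO and 100% = wells lacking enzyme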
# UBC13 polyUb: UBC13 polyubiquitin chain formation inhibitors, primary screen, biochemical, TR-FRET, uHTS; inhibition, % at 20 µM; Ubiquitin-conjugating enzyme E2 N (Homo sapiens), P61088; actives 0.47% (n = 330,000); AID 485273, 2010; in the data active means inhibition above about 45%, passing the limit was not always enough
# Target sequence (P61088 whole entry, looked up): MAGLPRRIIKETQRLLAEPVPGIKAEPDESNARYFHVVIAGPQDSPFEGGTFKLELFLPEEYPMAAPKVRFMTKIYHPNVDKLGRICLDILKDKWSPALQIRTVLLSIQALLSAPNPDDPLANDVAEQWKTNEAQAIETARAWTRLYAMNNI
# Apaf-1 inh: inhibitors of human Apaf-1 apoptosome, primary screen, biochemical, DEVD-Rh110 fluorescence, uHTS. Apoptotic protease-activating factor 1 (Homo sapiens), O14727. reconstituted apoptosome caspase-3 activity. inhibition, % at 20 µM. actives 0.71% (n = 330,000). AID 489030, 2010; active means inhibition of at least 40% at 20 µM;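 further: plate controls were DMSO wells for no effect and DEVD-CHO caspase inhibitor wells for full effect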
#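 Assay system – apoptosome proteins · Medium – Hepes buffer, pH 7.5 · Also added – cytochrome c with DEVD-Rh110 · Timing – 30 min compound preincubation, 50 min activation, room temperature · Detection – Rh110 fluorescence, excitation 480 nm, emission 540 nm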
# MEKK2 WT-MEK5: modulators of MEK5 binding to wildtype MEKK2, primary screen, biochemical, multiplex bead flow cytometry, Alexa488-MEK5. AID 1531, 2009. Mitogen-activated protein kinase kinase kinase 2 (Homo sapiens), Q9Y2U5. Alexa488-MEK5 binding to MEKK2 WT; actives lie on both sides. actives 1.1% (n = 290,000). binding response (% of control), % at 10 µM; in the data active means binding response below about 67% or above about 130%
# MEKK2wt confirm: modulators of MEK5 binding to wildtype MEKK2, confirmation, biochemical, single concentration, multiplex bead flow cytometry. AID 1892, 2009. binding response (% of control), % at 10 µM. actives 2.4% (n = 5,900). shares compounds with MEKK3 PB1 HTS. Alexa488-MEK5 binding to MEKK2 WT; actives lie on both sides; in the data active means binding response below about 16% or above about 210%; inactive means in between
# MEKK2mut-MEK5: mutant MEKK2 PB1-MEK5 binding signal retest – biochemical, single concentration, multiplex bead flow cytometry, confirmation; shares compounds with MEKK3 PB1 HTS; Alexa488-MEK5 binding to MEKK2 mutant; percent response, % at 10 µM; actives 2% (n = 5,900); in the data active means percent response mostly above about 71%, no sharp cut-off; inactive means mostly below about 38%;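 further: higher means compound restores mutant binding toward wildtype level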
# MEKK3 confirm: MEKK3 wild-type PB1 binding to MEK5, inhibitors, confirmation, biochemical, bead multiplex flow cytometry, single concentration, wildtype | shares compounds with MEKK3 PB1 HTS | binding response (% of control), % at 10 µM | Alexa488-MEK5 binding to MEKK3; hits give low values | actives 1.8% (n = 5,900);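 active means binding response below 72% of control, or above a set upper limit, though filed actives all read lower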;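 further: 100% = DMSO only wells and 0% = binding blocked by excess unlabeled MEK5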
# An asterisk follows results filed as active; . = no result shown; [ ] = another dose, or the depositor's remark.
SMILES,MEKK2mut PB1 HTS,MEKK3 PB1 HTS,PREPL inh,UBC13 polyUb,Apaf-1 inh,MEKK2 WT-MEK5,MEKK2wt confirm,MEKK2mut-MEK5,MEKK3 confirm
COc1cc(/C=N/NC(=O)c2ccc3c(c2)OCO3)ccc1O,-1,95,.,-2,-1,97,.,.,.
Nc1c(-c2n[nH]c(=S)n2-c2ccc(Cl)cc2Cl)cnn1-c1ccccc1,-22,87,-5,5,-4,89,.,.,.
CCN(CC)CCN(Cc1cc2cc3c(cc2[nH]c1=O)OCCO3)C(=S)NCCCN(C)C,22,111,0,3,-4,138*,112,6,103
CN(N)C(=S)NCc1ccccc1,5,123*,7,-5,14,116,102,-2,97
CCOc1ccc(CC(=O)NNC(=S)NC)cc1Br,-13,91,22,-2,-2,88,.,.,.
NC(N)=N/N=C/c1ccc(Cl)c(Cl)c1,17,104,12,28,-4,124,.,.,.
CCn1c(C)c(Br)c(=O)c(C(=O)OC)c1-c1ccc(Cl)cc1,3,107,1,-8,5,103,.,.,.
C#CCOCCOCCOCCNc1nc(N2CCN(C(=O)[C@H](C)n3cc(CCCN=C(N)N)nn3)CC2)nc(N2CCN(C(=O)[C@H](C)n3cc(CCCN=C(N)N)nn3)CC2)n1,8,107,31,44,19,110,.,.,.
COc1cc2c(cc1OC)C(c1ccc(-c3ccc(Cl)c(Cl)c3)o1)=NCC2,28,105,9,5,41*,149*,152,49,113
Cc1ccccc1Nc1cc(C)c2c(O)cccc2n1,-7,57*[inhibitor],-8,32,24,75,115,16,100
Cc1cccc(N2CCN(C(=O)Cc3cn(C)c4ccccc34)CC2)c1C,5,130*,20,-3,31,117,95,-9,93
CC1=NN(c2ccccc2)C(=O)/C1=C\C=C\c1ccccc1,-1,99,7,-22,21,102,.,.,.
COc1cc(C(CCN2CCCCC2)c2c(OC)cc(OC)c3c(C)cc(=O)oc23)cc(OC)c1OC (centres undefined),6,118,7,-1,9,141*,105,4,100
CCc1noc(C)c1C(=O)Nc1nc(-c2ccc(OC)cc2OC)cs1,.,.,1,1,11,.,.,.,.
O=C(Cn1cnc([N+](=O)[O-])c1)c1ccc(F)cc1,.,.,3,0,-8,.,.,.,.
O=C(NCc1cccs1)N[C@@H](Cc1ccccc1)C(=O)O,-26,1.0*[inhibitor],1,4,-6,-2.0*[inhibitor],90,-3,86
CCn1c(/N=C/c2ccccc2NS(=O)(=O)c2ccc(C)cc2)nc2ccccc21,0,137*,-4,.,.,104,100,1,104
CCOC(=O)c1c(NC(=O)C(=O)N/N=C/c2ccccc2OC)sc2c1CCCCC2,11,103,-8,-8,7,110,.,.,.
Nc1nonc1-n1nnc(C(=O)N/N=C/c2ccc(O)cc2)c1CN1CCCCCC1,.,.,8,-14,-6,.,.,.,.
Oc1ccc(NCc2cccc(OCc3ccc(F)cc3)c2)cc1,-4,100,30,11,15,98,.,.,.
O=C(O)COc1ccc(/C=C/c2nc3ccc([N+](=O)[O-])cc3s2)cc1,3,102,11,-4,-12,98,.,.,.
C=Cc1c(C)c2cc3[nH]c(cc4nc(cc5nc(cc1[nH]2)C(C)=C5CCC(=O)O)C(CCC(=O)O)=C4C)c(C)c3C=C,-8,88,40,-44,11,60*[inhibitor],69,-13,98
COc1ccc(C(=O)C[n+]2cccc3cc(OC)ccc32)cc1,3,100,-2,2,15,105,.,.,.
Cc1ccc(C)c(N(CC(=O)NCc2ccc3c(c2)OCO3)C(=O)CCC(=O)Nc2ccccn2)c1,-8,82*[inhibitor],-3,-1,15,91,102,4,104
C#CCOCCOCCOCCNc1nc(N2CCN(C(=O)[C@H](Cc3cc4ccccc4[nH]3)n3cc([C@@H](N)C(C)CC)nn3)CC2)nc(N2CCN(C(=O)[C@H](Cc3cc4ccccc4[nH]3)n3cc([C@@H](N)CC(C)C)nn3)CC2)n1 (some centres undefined),13,99,69*,61*,32,205*,249*,76*,109
SMILES,MEKK2mut PB1 HTS,MEKK3 PB1 HTS,PREPL inh,UBC13 polyUb,Apaf-1 inh,MEKK2 WT-MEK5,MEKK2wt confirm,MEKK2mut-MEK5,MEKK3 confirm
CCN(CC(=O)Nc1c(F)cccc1F)C(=O)c1cc(-c2cccs2)nn1-c1ccccc1,.,.,-11,0,13,.,.,.,.
CCN(CC(=O)NCc1cccs1)C(=O)c1ccc(-c2ccc(F)cc2)o1,.,.,13,-5,-1,.,.,.,.
O=C(CC1C(=O)NCCN1CCCc1ccccc1)NCCc1ccccc1Cl (centres undefined),31*,102,6,7,12,126,146,21,103
Cc1ccccc1OCC(=O)NC(=S)Nc1ccc(S(=O)(=O)NC2CCCCC2)cc1,5,108,10,-5,11,104,.,.,.
Cc1ccccc1C(=O)NNC(=S)Nc1cccc(C(F)(F)F)c1,-1,116,9,-17,15,101,.,.,.
COc1ccc(S(=O)(=O)Nc2cc3c4c(c2)C(C)C(=O)N4CCC3)cc1OC (centres undefined),.,.,6,-2,8,.,.,.,.
Cc1ccc2[nH]c(=O)c(CN(Cc3cccs3)C(=S)NCc3ccco3)cc2c1,1,130*,0,2,23,100,96,-5,100
O=C1CC(NS(=O)(=O)c2cccnc2)CN1c1cccc(F)c1 (centres undefined),.,.,-2,7,1,.,.,.,.
CCOC(=O)C(NC(=O)Nc1ccc(Cl)cn1)(Oc1ccccc1)C(F)(F)F (centres undefined),4,153*,-4,2,-4,104,105,4,104
CCCCN1C(=O)C(CC(=O)NCC)SC1=Nc1ccccc1 (centres undefined),6,134*,2,7,1,108,95,4,95
CN(c1ccccc1C(=O)NCc1ccccc1Cl)S(=O)(=O)c1ccccc1,3,108,6,-4,12,107,.,.,.
CCN1C(=O)C(CC(=O)Nc2ccc(F)cc2)N(CCCN2CCN(c3ccc(F)cc3)CC2)C1=S (centres undefined),25,107,42,8,14,143*,133,25,108
